Active and inactive are the calls of the source. The rule behind the calls is not given here.
Columns and labels:
[1] = Cytotoxicity against mock-infected human MT4 cells by MTT assay; type: cell-based
How it was run: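 Mock-infected MT-4 cells, tested in parallel with the antiviral assay; viability read by MTT method; CC50 is the concentration lowering viability by 50%; mean of three separate experiments, triplicate variation under 10%.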

[2] = test system: Human immunodeficiency virus 1; test: Antiviral activity against wild type HIV1 3B in human MT4 cells assessed as protection against viral induced cytopathogenicity by MTT assay; type: functional, organism-based; conditions: Human immunodeficiency virus 1, 3B
How it was run: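 MT-4 cells infected with HIV-1; 50% protection from virus-induced cytopathogenicity read by MTT method; EC50 in micromolar; mean of three separate experiments, triplicate samples varying under 10%.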

[3] = Selectivity index, ratio of CC50 for human MT4 cells to EC50 for HIV1 3B; type: toxicity, cell-based; conditions: read-out: Ratio CC50/EC50
How it was run: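 Ratio of CC50 in mock-infected MT-4 cells to EC50 for protection from HIV-1 cytopathogenicity, both read by MTT method.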

[4] = test system: Human immunodeficiency virus 1; test: Antiviral activity against HIV1 3B Y181C/K103N double mutant in human MT4 cells assessed as protection against viral induced cytopathogenicity by MTT assay; type: functional, organism-based
How it was run: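 MT-4 cells infected with HIV-1 carrying the NNRTI-resistance mutation were assayed for protection from virus-induced cytopathogenicity, read out as cell viability by MTT. EC50 is the compound concentration giving 50% protection. Values are means of three separate experiments, with variation among triplicate samples under 10%. Efavirenz served as the reference.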

| Compound | CC50 [1] | EC50 [2] | selectivity ratio [3] | Activity [4] |
| --- | --- | --- | --- | --- |
| O=C1c2ccccc2C(=O)N1CCOC(=S)Nc1cc(Cl)cc(Cl)c1 | > 100 µM | 12 µM | > 8 |  |
| Cc1cc(C)cc(NC(=S)OCCN2C(=O)c3ccccc3C2=O)c1 | > 100 µM | 4 µM | > 25 |  |
| COc1ccc(CCNC(=S)OCCNC(=O)c2ccccc2C(=O)O)cc1OC | 100 µM | 63 µM | 1.6 | inactive |
| O=C1c2ccccc2C(=O)N1CCOC(=S)Nc1cc(F)cc(F)c1 | > 100 µM | 9 µM | > 11.1 | inactive |
| C[C@@H](COC(=S)Nc1ccc(Cl)cc1)NC(=O)c1ccccc1C(=O)O | > 100 µM | 2.3 µM | > 43.5 | inactive |
| O=C1c2ccccc2C(=O)N1CCOC(=S)NCc1ccccc1 | > 100 µM | 26 µM | > 3.8 |  |
| CC(COC(=S)Nc1ccc(Cl)cc1)N1C(=O)c2ccccc2C1=O (racemic) |  | 0.05 µM |  |  |
| O=C1c2ccccc2C(=O)N1CCOC(=S)Nc1ccc(F)cc1 |  | 0.1 µM |  |  |
| O=C1c2ccccc2C(=O)N1CCOC(=S)Nc1ccc(Cl)cc1 |  | 0.04 µM |  |  |
| Cc1ccc(NC(=S)OCCN2C(=O)c3ccccc3C2=O)c(C)c1 | > 100 µM | 6 µM | > 16.7 |  |
| Cc1ccc(NC(=S)OCCN2C(=O)c3ccc(C(C)(C)C)cc3C2=O)cc1 | 42 µM | 1.5 µM | 28 | inactive |
| COc1ccc(Cl)cc1NC(=S)OCCN1C(=O)c2ccccc2C1=O | > 100 µM | 48 µM | > 2.1 |  |
| Cc1ccc(NC(=S)OC[C@H](C)NC(=O)c2ccccc2C(=O)O)cc1 | > 100 µM | 13.8 µM | > 7.2 | inactive |
| O=C1c2ccccc2C(=O)N1CCOC(=S)Nc1ccc([N+](=O)[O-])cc1Cl | > 100 µM | > 100 µM |  |  |
| Cc1ccc2c(c1)C(=O)N(CCOC(=S)Nc1ccc(Cl)cc1)C2=O |  | 0.025 µM |  |  |
| Cc1ccc2c(c1)C(=O)N(CCOC(=S)NC1CCCCC1)C2=O | > 100 µM | 0.3 µM | > 333 | inactive |
| Cc1ccc(Cl)cc1NC(=S)OCCN1C(=O)c2ccccc2C1=O | > 100 µM | > 100 µM |  |  |
| Cc1ccc2c(c1)C(=O)N(CCOC(=S)Nc1ccc(Cl)c(C(F)(F)F)c1)C2=O | 43 µM | 2.4 µM | 17.9 | inactive |
| CC(=O)c1ccc(NC(=S)OCCN2C(=O)c3ccccc3C2=O)cc1 |  | 0.14 µM |  |  |
| CCc1ccc(NC(=S)OCCN2C(=O)c3ccccc3C2=O)cc1 |  | 0.08 µM |  |  |
| O=C1c2ccccc2C(=O)N1CCOC(=S)Nc1ccc(Cl)c(C(F)(F)F)c1 | 84 µM | 8 µM | 10.5 |  |
| O=C(O)c1ccccc1C(=O)NCCOC(=S)Nc1cc(F)cc(F)c1 | > 100 µM | 62 µM | > 1.6 | inactive |

| Compound | CC50 [1] | EC50 [2] | selectivity ratio [3] | Activity [4] |
| --- | --- | --- | --- | --- |
| COc1ccc(NC(=S)OCCNC(=O)c2ccccc2C(=O)O)cc1OC | > 100 µM | 16 µM | > 6.2 |  |
| O=C1c2ccccc2C(=O)N1CCOC(=S)NC1CC1 | > 100 µM | > 100 µM |  |  |
| O=C1c2ccccc2C(=O)N1CCOC(=S)Nc1c(Cl)cccc1Cl | > 100 µM | 21 µM | > 4.8 |  |
| O=C1c2ccccc2C(=O)N1CCOC(=S)Nc1ccc(I)cc1 |  | 0.02 µM |  |  |
| Cc1ccc(NC(=S)OCCNC(=O)c2ccccc2C(=O)O)c(C)c1 | > 100 µM | 53 µM | > 1.9 |  |
| O=C1c2ccccc2C(=O)N1CCOC(=S)NCC1CCCCC1 | > 100 µM | 1.1 µM | > 91 | inactive |
| C[C@@H](COC(=S)Nc1ccc(Cl)cc1)N1C(=O)c2ccccc2C1=O | 84 µM | 0.2 µM | 420 | inactive |
| O=C1c2ccccc2C(=O)N1CCOC(=S)Nc1c(F)c(F)cc(F)c1F | > 100 µM | 10 µM | > 10 | inactive |
| Cc1cc(Br)ccc1NC(=S)OCCN1C(=O)c2ccccc2C1=O | > 100 µM | 19 µM | > 5.3 |  |
| O=C1c2ccccc2C(=O)N1CCOC(=S)Nc1ccc(Cl)c(Cl)c1Cl | > 100 µM | 11 µM | > 9.1 | inactive |
| COc1ccc(NC(=S)OCCN2C(=O)c3ccccc3C2=O)cc1OC | > 100 µM | 3.5 µM | > 28.6 | inactive |
| COc1ccc(CCNC(=S)OCCN2C(=O)c3ccccc3C2=O)cc1OC | > 100 µM | 8 µM | > 12.5 | inactive |
| O=C(O)c1ccccc1C(=O)NCCOC(=S)Nc1ccc(Cl)c(Cl)c1Cl | > 100 µM | 44 µM | > 2.3 | inactive |
| Cc1ccc2c(c1)C(=O)N(CCOC(=S)Nc1ccc(Cl)c(Cl)c1)C2=O | 50 µM | 0.2 µM | 250 | inactive |
| O=C1c2ccccc2C(=O)N1CCOC(=S)Nc1ccc(F)cc1F | > 100 µM | 0.5 µM | > 200 | inactive |
| O=C1c2ccccc2C(=O)N1CCOC(=S)Nc1cc(Cl)ccc1Cl | > 100 µM | 42 µM | > 2.4 |  |
| Cc1cccc(C)c1NC(=S)OCCN1C(=O)c2ccccc2C1=O | > 100 µM | 75 µM | > 1.3 |  |
| Cc1ccc(NC(=S)OCCN2C(=O)c3ccccc3C2=O)cc1Cl | > 100 µM | 0.8 µM | > 125 | inactive |
| O=C(O)c1ccccc1C(=O)NCCOC(=S)Nc1c(F)cc(F)cc1F | > 100 µM | 7.2 µM | > 13.9 | inactive |
| Cc1ccc2c(c1)C(=O)N(CCOC(=S)Nc1ccc(C)c(Cl)c1)C2=O | 66 µM | 0.4 µM | 165 | inactive |
| CC(C)(C)CC(C)(C)NC(=S)OCCN1C(=O)c2ccccc2C1=O | > 100 µM | 60 µM | > 1.7 | inactive |
| O=C(O)c1ccccc1C(=O)NCCOC(=S)Nc1c(F)c(F)cc(F)c1F | > 100 µM | 71 µM | > 1.4 | inactive |

| Compound | CC50 [1] | EC50 [2] | selectivity ratio [3] | Activity [4] |
| --- | --- | --- | --- | --- |
| O=C1c2ccccc2C(=O)N1CCOC(=S)Nc1c(Cl)cc(Cl)cc1Cl | > 100 µM | 10 µM | > 10 | inactive |
| O=C1c2ccccc2C(=O)N1CCOC(=S)Nc1ccccc1 |  | 1.2 µM |  |  |
| N#Cc1ccc(NC(=S)OCCN2C(=O)c3ccccc3C2=O)cc1 |  | 0.07 µM |  |  |
| O=C1c2ccccc2C(=O)N1CCOC(=S)Nc1c(F)cc(F)cc1F | > 100 µM | 2 µM | > 50 | inactive |
| Cc1ccc2c(c1)C(=O)N(CCOC(=S)Nc1ccc(Br)cc1)C2=O | 59 µM | 0.008 µM | 7380 | inactive |
| CC(C)(C)c1ccc2c(c1)C(=O)N(CCOC(=S)Nc1ccc(Cl)cc1)C2=O | 55 µM | 1.2 µM | 45.8 | inactive |
| O=C1c2ccccc2C(=O)N1CCOC(=S)NCc1ccco1 | > 100 µM | > 100 µM |  | inactive |
| Cc1ccc(NC(=S)OCCN2C(=O)c3ccc(C)cc3C2=O)cc1 | 69 µM | 0.02 µM | 3450 | inactive |
| O=C1c2ccccc2C(=O)N1CCOC(=S)Nc1ccc(Cl)cc1Cl | > 100 µM | > 100 µM |  |  |
| O=C1c2ccccc2C(=O)N1CCOC(=S)Nc1ccc(Br)cc1 |  | 0.03 µM |  |  |
| Cc1ccc(Cl)cc1NC(=S)OCCNC(=O)c1ccccc1C(=O)O | > 100 µM | 30 µM | > 3.3 |  |
| COc1ccc(C)cc1NC(=S)OCCNC(=O)c1ccccc1C(=O)O | > 100 µM | 88 µM | > 1.1 |  |
| C=CCNC(=S)OCCN1C(=O)c2ccccc2C1=O | > 100 µM | > 100 µM |  |  |
| Cc1ccc(NC(=S)OCCNC(=O)c2ccccc2C(=O)O)cc1Cl | > 100 µM | 4.3 µM | > 23.2 |  |
| Cc1cccc(Cl)c1NC(=S)OCCN1C(=O)c2ccccc2C1=O | > 100 µM | 23 µM | > 4.3 |  |
| O=C1c2ccccc2C(=O)N1CCOC(=S)Nc1cccc(Cl)c1Cl | > 100 µM | 30 µM | > 3.3 |  |
| O=C1c2ccccc2C(=O)N1CCOC(=S)NC1CCCC1 | > 100 µM | 11 µM | > 9.1 |  |
| O=C1c2ccccc2C(=O)N1CCOC(=S)NC1CCCCCCC1 | > 100 µM | 0.6 µM | > 167 |  |
| Cc1cc(Cl)ccc1NC(=S)OCCN1C(=O)c2ccccc2C1=O | > 100 µM | 27 µM | > 3.7 |  |
| Cc1ccc(NC(=S)OCCN2C(=O)c3ccccc3C2=O)cc1 |  | 0.02 µM |  |  |
| COc1ccc(NC(=S)OCCN2C(=O)c3ccccc3C2=O)cc1 |  | 0.03 µM |  |  |

— ChEMBL document CHEMBL1137716, “Novel modifications in the series of O-(2-phthalimidoethyl)-N-substituted thiocarbamates and their ring-opened congeners as non-nucleoside HIV-1 reverse transcriptase inhibitors” (Eur J Med Chem, 2009)
